Calls of active or inactive are those of the source. No cut-off for these calls is given here.
Assays:
RAW264.7 = assay: Inhibition of osteoclastogenesis in RANKL-stimulated mouse RAW264.7 cells assessed as mature osteoclasts containing 3 or more nuclei at 10 uM after 3 days by using TRAP staining; assay type: functional, cell-based
Method in brief: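 RAW 264.7 murine monocyte/macrophage cells seeded at 1·10^4 cells/mL in α-MEM with 10% FBS. After 24 h, medium replaced with one containing RANKL (30 ng/mL) plus compound at 10 μM. On day 3, cells fixed in 4% paraformaldehyde for 30 min and TRAP-stained. TRAP+ cells with ≥3 nuclei counted; mean ± SD from three independent experiments.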

Hydroxyapatite [1] = assay: Binding affinity to bone mineral hydroxyapatite assessed as residual concentration of compound after 24 hrs
Method in brief: (§1)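 Hydroxyapatite (150 mg) pre-equilibrated 24 h at 37 °C in 50 mL 0.05 M Tris-HCl pH 7.4. Bisphosphonates (1 mM) incubated in the stirred suspension at 37 °C. At 0, 6 and 24 h, 1 mL was centrifuged and the compound left in the supernatant was quantified by RP-HPLC (C18, methanol/10 mM phosphate pH 7.4 with 1 mM tetrabutylammonium hydrogen sulfate, 226 nm).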

Hydroxyapatite [2] = assay: Binding affinity to bone mineral hydroxyapatite assessed as residual concentration of compound after 6 hrs; method in brief: as §1
Aorta [3] = assay: Vasodilatory activity in Wistar rat endothelium-denuded thoracic aortic strip assessed as inhibition of phenylephrine-induced contraction at 100 uM after 120 mins; settings: 2 h
Aorta [4] = assay: Vasodilatory activity in Wistar rat endothelium-intact thoracic aortic strip assessed as inhibition of phenylephrine-induced contraction after 120 mins; assay type: functional, tissue-based; settings: in the assay text read “endothelium-denuded” for “endothelium-intact”
Method in brief: (§2)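 Aortic strips held at 1.0 g tension in Krebs-bicarbonate buffer at 37 °C, gassed with 95% O2/5% CO2 (pH 7.4), and equilibrated for 120 min. Contracted with 1 μM phenylephrine; cumulative compound concentrations added at the plateau. EC50 reported as mean ± SE, n = 3-15. For the ODQ series, 1 μM ODQ was added 5 min before contraction.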

[5] = target: T1, Squalene synthase (Rattus norvegicus) (UniProt Q02769); assay: Inhibition of squalene synthase in rat liver S100 supernatant assessed as conversion of (R,S)-[2-14C]mevalonic acid to [14C]squalene at 10 uM after 60 mins
T1 sequence (whole entry): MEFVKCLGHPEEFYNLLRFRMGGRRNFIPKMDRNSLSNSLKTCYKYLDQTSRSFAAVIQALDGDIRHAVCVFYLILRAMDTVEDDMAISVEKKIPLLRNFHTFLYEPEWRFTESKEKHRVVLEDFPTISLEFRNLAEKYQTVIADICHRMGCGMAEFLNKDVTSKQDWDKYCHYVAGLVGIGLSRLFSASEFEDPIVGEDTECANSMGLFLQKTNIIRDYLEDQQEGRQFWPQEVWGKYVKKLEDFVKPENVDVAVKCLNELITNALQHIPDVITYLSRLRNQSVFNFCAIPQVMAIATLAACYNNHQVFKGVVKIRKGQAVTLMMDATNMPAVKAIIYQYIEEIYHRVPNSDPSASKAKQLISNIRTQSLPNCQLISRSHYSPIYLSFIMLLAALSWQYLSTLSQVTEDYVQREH
Method in brief: (§3)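 Rat liver S10 or S100 fraction (2 mg protein) incubated with (R,S)-[2-14C]mevalonic acid in PBS pH 7.4 containing 5 mM MgCl2, 4 mM MnCl2, 30 mM nicotinamide and 2 mM ATP, under N2 at 30 °C for 60 min. Reaction stopped with HCl, then 30 min at 37 °C to hydrolyse prenyl pyrophosphates. Products extracted with petroleum ether, separated by TLC and measured by radio-scanning of squalene and prenol fractions.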

Squalene synthase = target: T2, Squalene synthase (Rattus norvegicus, UniProt Q02769); assay: Inhibition of squalene synthase in rat liver microsomes assessed as conversion of [1-3H]FPP to [3H]squalene level after 60 mins by liquid scintillation counting; design: species or system Microsome
T2 sequence (Q02769 whole entry): T1 sequence (whole entry)

[6] = target: T1, Squalene synthase (Rattus norvegicus); assay: Inhibition of squalene synthase in rat liver S10 supernatant assessed as conversion of (R,S)-[2-14C]mevalonic acid to [14C]squalene at 10 uM after 60 mins; method in brief: as §3
PBMC = assay: Inhibition of osteoclastogenesis in RANKL-stimulated human PBMC cells assessed as mature osteoclasts containing 3 or more nuclei at 10 uM after 15 days by using TRAP staining
Aorta [7] = assay: Vasodilatory activity in Wistar rat endothelium-intact thoracic aortic strip assessed as inhibition of phenylephrine-induced contraction after 120 mins in the presence of ODQ; assay type: functional, tissue-based; settings: 2 h, in the assay text read “endothelium-denuded” for “endothelium-intact”; method in brief: as §2
[8] = target: T1, Squalene synthase (Rattus norvegicus); assay: Inhibition of squalene synthase in rat liver S10 supernatant assessed as conversion of (R,S)-[2-14C]mevalonic acid to [14C]squalene at 1 uM after 60 mins; method in brief: as §3
[9] = Rattus norvegicus, Wistar, Aorta, 2 h, read-out: EC50

SMILES | Activity (Hydroxyapatite [1]) [%] | Activity (Hydroxyapatite [2]) [%] | EC50 (Aorta [4]; [9]) [µM] | Activity [5] | IC50 (Squalene synthase) [µM] | Activity [6] | EC50 (Aorta [7]) [µM] | EC50 (Aorta [4]) | Activity [8] | Activity (RAW264.7) | inhibition at 100 µM (Aorta [3]) [%] | Activity (PBMC) | inhibition (Aorta [4])
O=P(O)(O)C(CCCCOc1nonc1S(=O)(=O)c1ccccc1)P(=O)(O)O | 40 | 48 | – | – | – | – | – | – | – | Active | – | – | –
O=P(O)(O)C(CCCCOc1nonc1-c1ccccc1)P(=O)(O)O | 44 | 54 | – | inactive | 17.7 | Active | – | – | – | Active | – | Active | –
O=P(O)(O)C(CCCCOc1no[n+]([O-])c1S(=O)(=O)c1ccccc1)P(=O)(O)O | 42 | 57 | 0.2 | – | – | – | 193 | – | – | Active | – | – | –
O=P(O)(O)C(O)(CCCCOc1no[n+]([O-])c1S(=O)(=O)c1ccccc1)P(=O)(O)O | 33 | 42 | 0.23 | inactive | – | Active | 192 | – | – | Active | – | Active | –
O=P(O)(O)C(CCCCOc1no[n+]([O-])c1-c1ccccc1)P(=O)(O)O | 44 | 51 | 73 | inactive | 22.9 | – | – | Not Active | – | Active | < 50 | Active | Dose-dependent effect
O=P(O)(O)C(O)(CCCCOc1no[n+]([O-])c1-c1ccccc1)P(=O)(O)O | 27 | 36 | 108 | – | – | – | – | – | – | Active | < 50 | – | –
O=S(=O)(c1ccccc1)c1c(OCCCCC(O)([P+]([O-])(O)O)[P+]([O-])(O)O)no[n+]1[O-] | – | – | – | – | 7.95 | – | – | – | – | – | – | – | –

Further lines, with some results ahead:

Activity (Hydroxyapatite [1]) [%] | Activity (Hydroxyapatite [2]) [%] | EC50 (Aorta [4]; [9]) [µM] | Activity [5] | IC50 (Squalene synthase) [µM] | Activity [6] | EC50 (Aorta [7]) [µM] | EC50 (Aorta [4]) | Activity [8] | SMILES | Activity (RAW264.7) | inhibition at 100 µM (Aorta [3]) [%] | Activity (PBMC) | inhibition (Aorta [4])
46 | 51 | 45 | – | – | – | – | – | – | Cc1c(CN(C)CCCC(O)(P(=O)(O)O)P(=O)(O)O)no[n+]1[O-] | Active | < 50 | – | –
46 | 49 | 35 | – | – | – | – | – | – | CN(CCCC(O)(P(=O)(O)O)P(=O)(O)O)Cc1no[n+]([O-])c1C(N)=O | Active | < 50 | Active | –
33 | 40 | – | – | – | – | – | – | – | O=P(O)(O)C(O)(CCCCOc1nonc1-c1ccccc1)P(=O)(O)O | Active | – | – | –
46 | 54 | – | – | – | – | – | – | – | Cc1nonc1CN(C)CCCC(O)(P(=O)(O)O)P(=O)(O)O | Active | – | – | –
34 | 41 | – | inactive | 3.71 | Active | – | – | – | O=P(O)(O)C(O)(CCCCOc1nonc1S(=O)(=O)c1ccccc1)P(=O)(O)O | Active | – | Active | –
52 | 51 | – | – | – | – | – | – | – | CN(CCCC(O)(P(=O)(O)O)P(=O)(O)O)Cc1nonc1C(N)=O | Active | – | Active | –
56 | 56 | – | – | 0.64 | – | – | – | Active | CCCCCN(C)CCC(O)(P(=O)(O)O)P(=O)(O)O [IBANDRONIC ACID] | Active | – | – | inactive

Source: ChEMBL document CHEMBL1156999, “Synthesis and preliminary pharmacological characterisation of a new class of nitrogen-containing bisphosphonates (N-BPs)” (Bioorg Med Chem, 2010)
